Experiments:
[1] = tested on: panel of 11 human tumor cell lines; experiment: MTT antiproliferative assay, whole panel; type: cell-based; conditions: read-out: GI50 values across the panel
In short: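 Leukemia lines grown in RPMI-1640 and adherent carcinoma lines in DMEM, each with 10% FBS plus penicillin/streptomycin. Seeded at 8 × 10³ cells/well and settled 18 h at 37 °C, 5% CO₂. Medium was then replaced with fresh medium holding graded compound concentrations from 10 mM DMSO stocks, in triplicate, for 72 h. Viability by MTT; GI50 is the concentration inhibiting proliferation by 50%.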

Jurkat cells [2] = experiment: ROS production; type: cell-based, human; conditions: 24 or 48 h
In short: (§1)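 HeLa or Jurkat cells were treated with test compound for 24 or 48 h, then loaded with H₂-DCFDA, which ROS oxidise to fluorescent DCF. Fluorescence was measured by flow cytometry. Mean ± SEM of three independent experiments.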

Jurkat cells [3] = experiment: Mitochondrial membrane potential; type: cell-based, human; conditions: 24 or 48 h
HeLa cells [4] = experiment: Flow cytometric cell cycle analysis, HeLa; type: cell-based, human; conditions: 24 h, different concentrations
In short: (§2)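 5 × 10⁵ HeLa (DMEM) or Jurkat (RPMI-1640) cells, both with 10% FBS, were treated with a range of test compound concentrations for 24 h. Cells were then collected and fixed in ice-cold 70% ethanol, lysed in buffer with RNase A and 0.1% Triton X-100, and PI-stained. DNA content was read by flow cytometry and histograms analysed for phase percentages. Mean of two independent experiments.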

[5] = Metabolic stability in human liver microsomes; type: in vitro ADME; conditions: 10 μM
In short: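 Pooled mixed-gender human liver microsomes (1.0 mg/mL) in 0.1 M KH₂PO₄, pH 7.4, with 10 μM final compound, with or without 1 mM NADPH; buffer-only controls. Microsomes added after 3-min equilibration at 37 °C. Stopped at 0, 15, 30 or 60 min with ice-cold acetonitrile, then centrifuged. Supernatants analysed by C18 HPLC with fluorescence detection (ex 344/em 493 nm). Percent remaining from peak area versus 0 min; mean ± SD, n = 3–4.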

HeLa cells [6] = experiment: ROS production; type: cell-based, human; conditions: 24 or 48 h
In short: as §1

Jurkat cells [7] = experiment: Flow cytometric cell cycle analysis, Jurkat; type: cell-based, human; conditions: 24 h, different concentrations
In short: as §2

HeLa cells [8] = experiment: Mitochondrial membrane potential; type: cell-based, human; conditions: 24 or 48 h
HeLa cells [9] = experiment: Annexin-V/PI apoptosis assay, HeLa; type: cell-based, human; conditions: 24 or 48 h
In short: (§3)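 Human lines: HeLa grown in DMEM and Jurkat in RPMI-1640, each with 10% FBS, penicillin G and streptomycin. Cells exposed to test compound at several concentrations for 24 or 48 h, harvested and double-stained with annexin-V-FITC and PI. Surface phosphatidylserine read by flow cytometry, giving live, early apoptotic, late apoptotic and necrotic fractions. Mean ± SEM of three independent experiments.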

Jurkat cells [10] = experiment: Annexin-V/PI apoptosis assay, Jurkat; type: cell-based, human; conditions: 24 or 48 h
In short: as §3

A549 cell line = conditions: cited from earlier work
bovine brain tubulin = bovine brain tubulin (Bos taurus, UniProt P81947+Q6B856); conditions: read-out: tubulin assembly IC50; cited from earlier work
tubulin = conditions: cited from earlier work

Sequence of bovine brain tubulin (Q6B856 whole entry): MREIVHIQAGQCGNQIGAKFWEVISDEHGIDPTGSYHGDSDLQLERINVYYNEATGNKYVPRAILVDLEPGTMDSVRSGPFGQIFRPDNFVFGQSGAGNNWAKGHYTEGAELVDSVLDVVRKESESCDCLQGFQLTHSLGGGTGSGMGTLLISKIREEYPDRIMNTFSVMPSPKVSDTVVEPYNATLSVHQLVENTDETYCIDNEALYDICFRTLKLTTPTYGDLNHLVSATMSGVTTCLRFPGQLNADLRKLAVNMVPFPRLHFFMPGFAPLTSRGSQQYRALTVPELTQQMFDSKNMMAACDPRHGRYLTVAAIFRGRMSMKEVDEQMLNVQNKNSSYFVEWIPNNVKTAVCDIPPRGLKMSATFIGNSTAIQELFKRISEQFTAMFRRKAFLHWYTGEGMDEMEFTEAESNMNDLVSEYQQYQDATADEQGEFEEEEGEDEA
Sequence of bovine brain tubulin (P81947 whole entry): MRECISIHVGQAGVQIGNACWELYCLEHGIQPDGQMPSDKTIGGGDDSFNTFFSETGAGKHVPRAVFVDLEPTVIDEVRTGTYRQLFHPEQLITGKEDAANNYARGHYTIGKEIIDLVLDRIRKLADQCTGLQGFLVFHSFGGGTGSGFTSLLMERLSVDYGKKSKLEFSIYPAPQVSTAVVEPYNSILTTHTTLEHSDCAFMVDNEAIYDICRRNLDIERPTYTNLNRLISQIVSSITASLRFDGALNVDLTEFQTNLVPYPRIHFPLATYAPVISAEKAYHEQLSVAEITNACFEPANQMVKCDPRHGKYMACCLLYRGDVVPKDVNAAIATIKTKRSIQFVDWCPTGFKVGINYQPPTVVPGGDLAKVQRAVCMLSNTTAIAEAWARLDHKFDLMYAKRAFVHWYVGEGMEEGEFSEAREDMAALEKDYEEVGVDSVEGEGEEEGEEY

SMILES | GI50 [1] | ROS production (H2-DCFDA) (Jurkat cells [2]) | cells with low mitochondrial transmembrane potential (JC-1) (Jurkat cells [3]) | ROS production (H2-DCFDA) (HeLa cells [6]) | cells with low mitochondrial transmembrane potential (JC-1) (HeLa cells [8]) | induction of apoptosis (annexin-V/PI) (HeLa cells [9]) | induction of apoptosis (annexin-V/PI) (Jurkat cells [10]) | further results
CS(=O)(=O)n1ccc2c3c(=O)cc(-c4ccccc4)[nH]c3ccc21 [Compound 4b, 3-Methanesulfonyl-7-phenyl-6H-pyrrolo[3,2-f]quinolin-9-one] |  | induced the production of large amounts of ROS | marked increase in the percentage of cells with low Δϕmt | induced the production of large amounts of ROS | marked increase in the percentage of cells with low Δϕmt | significant time- and concentration-dependent increase of apoptotic cells | significant time- and concentration-dependent increase of apoptotic cells | 
CS(=O)(=O)N1CCc2cc3[nH]c(-c4ccccc4)cc(=O)c3cc21 [Compound 8b, 1N-methanesulfonyl-2,3-dihydro-6-phenyl-5H-pyrrolo [2,3-g]quinolin-8-one] | > 10 µM |  |  |  |  |  |  | 
O=c1cc(-c2ccccc2)[nH]c2ccc3c(ccn3CC3CC3)c12 [Compound 10] |  |  |  |  |  |  |  | induction of autophagy (A549 cell line): induce autophagy; IC50 (bovine brain tubulin): 0.9 µM; inhibition of colchicine binding (tubulin): 83%

Now from value to molecule, other results behind:

GI50 [1] | SMILES | ROS production (H2-DCFDA) (Jurkat cells [2]) | cells with low mitochondrial transmembrane potential (JC-1) (Jurkat cells [3]) | ROS production (H2-DCFDA) (HeLa cells [6]) | cells with low mitochondrial transmembrane potential (JC-1) (HeLa cells [8]) | induction of apoptosis (annexin-V/PI) (HeLa cells [9]) | induction of apoptosis (annexin-V/PI) (Jurkat cells [10]) | further results
0.0001 to 0.01 µM | O=C(c1ccccc1)n1ccc2c3c(=O)cc(-c4ccccc4)[nH]c3ccc21 [Compound 4a, 3-Benzoyl-7-phenyl-6H-pyrrolo[3,2-f]quinolin-9-one] | induced the production of large amounts of ROS | marked increase in the percentage of cells with low Δϕmt | induced the production of large amounts of ROS | marked increase in the percentage of cells with low Δϕmt | significant time- and concentration-dependent increase of apoptotic cells | significant time- and concentration-dependent increase of apoptotic cells | effect on cell cycle progression (HeLa cells [4]): significant G2/M arrest in a concentration-dependent manner; influence of NADPH on compound disappearance ([5]; HLMs 1 mg/mL, with or without 1 mM NADPH): not influenced by the presence of NADPH; compound remaining ([5]; human liver microsomes 1 mg/mL, 60 min, 37 °C): more than 60%; effect on cell cycle progression (Jurkat cells [7]): significant G2/M arrest in a concentration-dependent manner
0.25 to 2.65 µM | O=C(c1ccccc1)N1CCc2c1ccc1[nH]c(-c3ccccc3)cc(=O)c21 [Compound 7a, 3-benzoyl-1,2-dihydro-7-phenyl-6H-pyrrolo[3,2-f]quinolin-9-one] |  |  |  |  |  |  | 

Source: article PMC5431288 (European journal of medicinal chemistry, 2016)
